We go through 16 compounds from ChEMBL document CHEMBL6083235, “Synthesis, evaluation and mechanistic insights of novel IMPDH inhibitors targeting ESKAPEE bacteria” (Eur J Med Chem, 2024).

The structures appear in SMILES notation. Calls of active or inactive are those of the source. The rule behind the calls is not given here. Bounds are passed on as bounds.

In general, inhibition refers to the percentage by which the read-out fell short of the control.

Series [1] concerns the target T1, Inosine-5'-monophosphate dehydrogenase (Pseudomonas aeruginosa (strain ATCC 15692 / DSM 22644 / CIP 104116 / JCM14847 / LMG 12228 / 1C / PRS 101 / PAO1)) (UniProt Q9HXM5).
T1 sequence (whole entry): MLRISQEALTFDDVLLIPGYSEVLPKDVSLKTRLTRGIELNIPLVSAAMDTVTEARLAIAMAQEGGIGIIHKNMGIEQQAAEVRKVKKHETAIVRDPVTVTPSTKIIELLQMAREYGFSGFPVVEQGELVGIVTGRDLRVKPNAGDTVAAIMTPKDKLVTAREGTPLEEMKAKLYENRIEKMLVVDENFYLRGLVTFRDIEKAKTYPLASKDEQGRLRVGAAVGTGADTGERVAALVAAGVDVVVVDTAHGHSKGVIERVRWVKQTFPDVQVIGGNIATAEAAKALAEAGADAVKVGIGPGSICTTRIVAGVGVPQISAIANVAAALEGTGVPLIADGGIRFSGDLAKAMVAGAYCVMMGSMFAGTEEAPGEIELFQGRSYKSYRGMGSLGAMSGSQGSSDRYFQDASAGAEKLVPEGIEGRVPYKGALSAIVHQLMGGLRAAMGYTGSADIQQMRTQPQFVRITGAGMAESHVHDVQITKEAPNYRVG
In words: Inhibition of Pseudomonas aeruginosa IMPDH extracted form Escherichia coli BL21 (DE3)pDIA17 assessed as formation of NADH at 50 uM relative to control. Summed up:
(§1)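 His-tagged wild-type IMPDH (E. coli, P. aeruginosa or S. aureus) made in E. coli BL21(DE3)/pDIA17, purified by metal-affinity then gel filtration. NADH formation followed at 340 nm, 30 °C, with 0.2 mM IMP, 0.4 mM NAD⁺, 0.2 mM MgATP, 2 mM MgCl₂. Buffers: pa Tris-HCl 50 mM pH 8; ec Tris-HCl 50 mM pH 8, KCl 50 mM; sa Na₂CO₃ 50 mM pH 9.2, KCl 20 mM. Compound at 50 μM; % inhibition vs compound-free activity.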

The nature of series [2]: Inhibition of Pseudomonas aeruginosa IMPDH delta Bateman domain extracted form Escherichia coli BL21 (DE3)pDIA17 assessed as formation of NADH. The note with it: read-out: I50. Summed up:
(§2)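 Bateman-domain-deleted IMPDH (E. coli or P. aeruginosa) from E. coli BL21(DE3)/pDIA17; NADH at 340 nm, 30 °C, 0.2 mM IMP, 0.4 mM NAD⁺, 0.2 mM MgATP, 2 mM MgCl₂; buffers as per variant (ec Tris-HCl pH 9/KCl 100 mM; pa Tris-HCl pH 8/KCl 100 mM). I50 by dose-response logistic fit, at least three experiments.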

The nature of series [3]: Inhibition of Escherichia coli IMPDH delta Bateman domain extracted form Escherichia coli BL21 (DE3)pDIA17 assessed as formation of NADH. To be noted: read-out: I50. The gist of the method:
as §2

Series [4] has as its system Staphylococcus aureus. In words: Antibacterial activity against methicillin-resistant Staphylococcus aureus ATCC 43300 assessed as growth inhibition at 32 ug/ml relative to control. The series is classed as functional.
The test system of series [5] is Caco-2. In words: Cytotoxicity against human Caco-2 cells assessed as cell viability at 1 uM measured after 72 hrs by Alamar blue assay. The class given is toxicity, cell-based. To be noted: caco-2, 72 h. Summed up: (§3)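 Confluent Caco-2 monolayers (seeded 1.10⁵ cells/cm², 48 h growth; DMEM 25 mM glucose, 10 % FBS, NEAA, 37 °C, 5 % CO₂) exposed 72 h; vehicle 0.1 % DMSO, 0.2 % Triton X-100 as cytotoxic control. Rinsed with PBS, 5 % Alamar Blue in FBS-free medium 30 min at 37 °C; resorufin fluorescence (ex 530/em 570 nm) relative to DMSO. Mean ± SEM, three independent experiments.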

The nature of series [6]: Metabolic stability in mouse liver microsomes assessed as recovery in absence of NADPH measured after 120 mins. The class given is ADME, Microsome. To be noted: read-out: Drug recovery.
For series [7], the system named is Caco-2. In words: Cytotoxicity against human Caco-2 cells assessed as cell viability at 10 uM measured after 72 hrs by Alamar blue assay. The class given is toxicity, cell-based. To be noted: caco-2, 72 h. The gist of the method:
as §3
For orientation: Alamar Blue is a resazurin reagent that responds to reducing activity.

For series [8], the target named is T2, Inosine-5'-monophosphate dehydrogenase (Escherichia coli K-12) (UniProt P0ADG7).
T2 sequence (whole entry): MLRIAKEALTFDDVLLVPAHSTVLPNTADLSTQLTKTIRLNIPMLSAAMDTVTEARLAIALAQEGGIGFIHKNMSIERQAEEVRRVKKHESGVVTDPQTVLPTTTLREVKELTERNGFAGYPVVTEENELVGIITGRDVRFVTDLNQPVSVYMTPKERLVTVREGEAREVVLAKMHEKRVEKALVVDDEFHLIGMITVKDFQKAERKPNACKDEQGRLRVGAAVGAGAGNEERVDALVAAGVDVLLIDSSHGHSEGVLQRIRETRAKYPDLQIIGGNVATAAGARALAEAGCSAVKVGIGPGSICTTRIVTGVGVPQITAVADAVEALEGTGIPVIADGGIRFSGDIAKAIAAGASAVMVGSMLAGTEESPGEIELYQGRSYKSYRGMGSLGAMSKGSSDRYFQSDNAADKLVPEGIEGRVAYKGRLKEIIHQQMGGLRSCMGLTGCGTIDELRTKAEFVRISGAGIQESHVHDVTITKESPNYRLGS
In words: Inhibition of Escherichia coli IMPDH extracted form Escherichia coli BL21 (DE3)pDIA17 assessed as formation of NADH at 50 uM relative to control. Summed up:
as §1

Series [9] has as its target T1, Inosine-5'-monophosphate dehydrogenase (Pseudomonas aeruginosa (strain ATCC 15692 / DSM 22644 / CIP 104116 / JCM14847 / LMG 12228 / 1C / PRS 101 / PAO1)). In words: Non-competitive inhibition of Pseudomonas aeruginosa IMPDH by Lineweaver-Burk plot analysis. Summed up:
(§4)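 Steady-state kinetics of P. aeruginosa ΔBateman IMPDH: initial rates (NADH at 340 nm, 30 °C, Tris-HCl 50 mM pH 8, KCl 100 mM) measured across variable IMP at saturating 2 mM NAD⁺, without or with several inhibitor concentrations; data from at least three experiments fitted to Michaelis–Menten and shown as Lineweaver-Burk plots.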

Series [10] has as its system Mycobacterium tuberculosis. In words: Inhibition of Mycobacterium tuberculosis TMP kinase using 0.05 dTMP and 0.5 mM MgATP by measuring NADH consumption at 20 uM by coupled spectrophotometric assay. The gist of the method: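 Recombinant M. tuberculosis TMP kinase; activity at 30 °C by NADH consumption at 340 nm in a pyruvate kinase/lactate dehydrogenase/nucleoside diphosphate kinase coupled assay (2 units each). Medium: 50 mM Tris-HCl pH 7.4, 50 mM KCl, 2 mM MgCl2, 0.2 mM NADH, 1 mM phosphoenolpyruvate. ATP held at 0.5 mM and dTMP at 0.05 mM; compound at 20 μM.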

For a further series, the system named is Pseudomonas aeruginosa. In words: Inhibition of Pseudomonas aeruginosa IMPDH delta Bateman domain extracted form Escherichia coli BL21 (DE3)pDIA17 assessed as formation of NADH at 50 uM relative to control. Summed up: (§5)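 Bateman-domain-deleted IMPDH (E. coli or P. aeruginosa), His-tagged, made in E. coli BL21(DE3)/pDIA17. NADH formation at 340 nm, 30 °C, 0.2 mM IMP, 0.4 mM NAD⁺, 0.2 mM MgATP, 2 mM MgCl₂. Buffer: ec Tris-HCl 50 mM pH 9, KCl 100 mM; pa Tris-HCl 50 mM pH 8, KCl 100 mM. Compound 50 μM; % inhibition relative to uninhibited enzyme.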

Series [11] deals with T1, Inosine-5'-monophosphate dehydrogenase (Pseudomonas aeruginosa (strain ATCC 15692 / DSM 22644 / CIP 104116 / JCM14847 / LMG 12228 / 1C / PRS 101 / PAO1)). In words: Non-competitive inhibition of Pseudomonas aeruginosa IMPDH in presence of 2 mM NAD+ by Michaelis-Menten equation. The gist of the method: as §4
The nature of series [12]: Metabolic stability in mouse liver microsomes assessed as recovery in presence of NADPH measured after 120 mins. The series is classed as ADME, Microsome. To be noted: read-out: Drug recovery. A general note: Liver microsomes are vesicles of endoplasmic reticulum, rich in cytochrome P450 enzymes.
A further series deals with Escherichia coli. In words: Inhibition of Escherichia coli IMPDH delta Bateman domain extracted form Escherichia coli BL21 (DE3)pDIA17 assessed as formation of NADH at 50 uM relative to control. The gist of the method: as §5
Series [13] deals with Inosine-5'-monophosphate dehydrogenase 2 (Homo sapiens) (UniProt P12268). In words: Inhibition of human IMPDH2 extracted form Escherichia coli BL21 (DE3)pDIA17 assessed as formation of NADH at 50 uM.
Sequence of Inosine-5'-monophosphate dehydrogenase 2 (Homo sapiens) (P12268 2-514 limits assumed): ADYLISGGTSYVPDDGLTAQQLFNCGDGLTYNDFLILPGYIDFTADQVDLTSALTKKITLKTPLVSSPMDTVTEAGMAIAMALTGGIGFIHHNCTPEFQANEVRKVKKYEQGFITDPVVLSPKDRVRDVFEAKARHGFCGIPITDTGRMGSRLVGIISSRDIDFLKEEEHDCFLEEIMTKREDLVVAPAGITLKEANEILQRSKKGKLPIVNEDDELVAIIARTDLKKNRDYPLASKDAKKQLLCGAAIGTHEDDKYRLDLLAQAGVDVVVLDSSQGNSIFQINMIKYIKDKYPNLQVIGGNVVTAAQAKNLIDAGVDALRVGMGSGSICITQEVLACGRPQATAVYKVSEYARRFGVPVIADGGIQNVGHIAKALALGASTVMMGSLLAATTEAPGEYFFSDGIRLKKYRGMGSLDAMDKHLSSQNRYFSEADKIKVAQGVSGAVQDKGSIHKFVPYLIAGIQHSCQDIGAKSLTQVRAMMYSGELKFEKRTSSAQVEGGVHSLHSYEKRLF
Series [14] deals with T3, Inosine-5'-monophosphate dehydrogenase (Pseudomonas aeruginosa (strain ATCC 15692 / DSM 22644 / CIP 104116 / JCM14847 / LMG 12228 / 1C / PRS 101 / PAO1), UniProt Q9HXM5).
T3 sequence (Q9HXM5 whole entry): T1 sequence (whole entry)
In words: Inhibition of Pseudomonas aeruginosa IMPDH extracted form Escherichia coli BL21 (DE3)pDIA17 assessed as formation of NADH. The note with it: read-out: I50.

The subject of series [15] is Staphylococcus aureus. In words: Inhibition of Staphylococcus aureus IMPDH extracted form Escherichia coli BL21 (DE3)pDIA17 assessed as formation of NADH at 50 uM relative to control. The gist of the method:
as §1

Consider `CC(C)(NC(=O)Nc1ccc(Cl)c([N+](=O)[O-])c1)c1cccc(-c2cn(C(c3ccccc3)(c3ccccc3)c3ccccc3)cn2)c1`, for which the inhibition in [1] worked out at 35%.

Turning to `CC(C)(NC(=O)Nc1ccc(Cl)c([N+](=O)[O-])c1)c1cccc(-c2cn[nH]c2)c1`, the figures for the IC50 in series [2], in [3] and in [14] were 170 nM, 5.51 µM and 130 nM, respectively. In addition, in the series with Staphylococcus aureus [4], the inhibition at 32 µg/mL was determined as 61.7%. Further, the Activity result in the series with Caco-2 [5] and with Caco-2 [7] was “Non-toxic” throughout. In addition, the remaining at 2 h in series [6] and in series [12] was above 95% in each case. The inhibition is 89% in series [8]; 99% in the series with Pseudomonas aeruginosa; 97% in series [1]; 84% in the series with Escherichia coli; 93% with Staphylococcus aureus [15]. The inhibition entry in [9] and in [11] was “Active” in each case. In addition, the inhibition entry in series [10] and in series [13] was “inactive” each time.

Take `CC(C)(NC(=O)Nc1ccc(Cl)c([N+](=O)[O-])c1)c1cccc(-c2cccnc2F)c1`: the inhibition in series [1] was 98%. The IC50 in series [14] was determined as 240 nM.

As to `CC(C)(NC(=O)Nc1ccc(Cl)c([N+](=O)[O-])c1)c1cccc(-c2ccco2)c1`, in series [1], the inhibition was found to be 99%. The IC50 in series [14] turned out to be 260 nM.

`CC(C)(NC(=O)NCc1ccccc1)c1cccc(-c2cn[nH]c2)c1`: the inhibition in series [1] stood at 29%.

Take `CCOC(=O)n1cc(-c2cccc(C(C)(C)NC(=O)Nc3ccc(Cl)c([N+](=O)[O-])c3)c2)cn1`: the inhibition in series [1] turned out to be 87%. Moreover, the IC50 in series [14] is 420 nM.

For `CC(C)(NC(=O)NCc1ccccc1)c1cccc(-c2cc[nH]n2)c1`, the inhibition in series [1] was 59%.

For the compound `CCOC(=O)n1ccc(-c2cccc(C(C)(C)NC(=O)Nc3ccc(Cl)c([N+](=O)[O-])c3)c2)n1`, the inhibition in series [1] came out at 98%. In addition, the IC50 in series [14] was 160 nM.

For the compound `CC(C)(NC(=O)Nc1ccc(Cl)c([N+](=O)[O-])c1)c1cccc(-c2nccn2Cc2ccccc2)c1`, the inhibition in series [1] came out at 63%.

`CCOc1ncccc1-c1cccc(C(C)(C)NC(=O)Nc2ccc(Cl)c([N+](=O)[O-])c2)c1`: the inhibition in series [1] was 95%. In addition, the IC50 in series [14] is 590 nM.

For `CC(C)(NC(=O)Nc1ccc(Cl)c([N+](=O)[O-])c1)c1cccc(-c2cc[nH]n2)c1`, the IC50 in [2] worked out at 160 nM; in series [3], 4.95 µM; in series [14], 110 nM. In addition, the inhibition at 32 µg/mL with Staphylococcus aureus [4] is 79.3%. In addition, the Activity result in the series with Caco-2 [5] and with Caco-2 [7] was “Non-toxic” throughout. Also, the remaining at 2 h in series [6] and in series [12] was above 95% each time. For the same compound, the inhibition turned out to be 92% in [8]; 98% in the series on Pseudomonas aeruginosa; 99% in series [1]; 88% with Escherichia coli; 94% in the series on Staphylococcus aureus [15]. Moreover, the inhibition result in [9] and in series [11] was “Active” in each case. The inhibition entry in series [10] and in series [13] was “inactive” each time.

Take `CC(C)(NC(=O)NCc1ccccc1)c1cccc(-c2ccccc2)c1`: the inhibition in series [1] worked out at 16%.

With `CC(C)(NC(=O)NCc1ccccc1)c1cccc(-c2cccs2)c1`, in series [1], the inhibition is 15%.

In the case of `CC(C)(NC(=O)Nc1ccc(Cl)c([N+](=O)[O-])c1)c1cccc(-c2cccs2)c1`, the inhibition in [1] came out at 96%. Moreover, in series [14], the IC50 came out at 140 nM.

With `CC(C)(NC(=O)Nc1ccc(Cl)c([N+](=O)[O-])c1)c1cccc(-c2nccs2)c1`, the inhibition in series [1] stood at 97%. In addition, in series [14], the IC50 is 110 nM.

For the compound `CC(C)(NC(=O)NCc1ccccc1)c1cccc(-c2ccco2)c1`, the inhibition at 32 µg/mL in the series with Staphylococcus aureus [4] is 0.49%. The inhibition in the series with Pseudomonas aeruginosa came out at 6%; in series [1], 10%; with Escherichia coli it was 1%. Moreover, the inhibition entry in [13] is “inactive”.
